Data as given in ChEMBL document CHEMBL4673343, “Lythrum salicaria Ellagitannins Stimulate IPEC-J2 Cells Monolayer Formation and Inhibit Enteropathogenic Escherichia coli Growth and Adhesion” (J Nat Prod, 2020).
Calls of active or inactive are those of the source. No cut-off for these calls is given here.

Key:
IPEC-J2 [1] = test: Induction of claudin-4 protein expression in porcine IPEC-J2 cells at 20 uM after 6 days by Western blot analysis; assay type: functional, cell-based; settings: Sus scrofa domesticus, time 6.0 day
In short: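 Inserts were treated apically with 20 μM from day 7, with medium renewed at day 10. At day 13 cells were lysed and protein equalized by BCA, then run on SDS–PAGE and transferred to nitrocellulose. Blots were probed with mouse anti-claudin 4 and an HRP secondary and detected by ECL. Band intensity was normalized to β-actin and expressed as fold over PBS control.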

IPEC-J2 [2] = test: Induction of porcine IPEC-J2 cells monolayer development assessed as increase in transepithelial electrical resistance at 20 uM after 6 days by voltammetric method; assay type: functional, cell-based; settings: Sus scrofa domesticus, time 6.0 day
In short: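 IPEC-J2 cells were seeded at 5 × 10^5/insert (0.4 μm PET) and cultured until TEER exceeded 1 kΩ cm2 (day 7). Apical medium was then replaced with 20 μM compound or PBS and renewed at day 10, with basolateral medium changed in parallel. TEER was read with an EVOM2 chopstick electrode at days 10 and 13. Mann–Whitney test versus PBS.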

Escherichia coli [3] = test: Growth inhibition of Escherichia coli DSM 2840 at 20 to 500 uM measured every 5 mins for 24 hrs by turbidometric analysis; assay type: functional, organism-based; settings: dose 20-500 µM, time hrs <=24
In short: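 Strains were revived from cryostocks and passaged twice daily in BHI with shaking at 37 °C over 2 days. Double-strength BHI plus diluted test stock (compounds in DMSO, 0.22 μm filtered), inoculum at final 10^4 CFU/mL, film-sealed for anaerobic conditions, 37 °C in plate reader. OD690 was read every 5 min for 24 h; lag time came from the lag-exponential method. Three independent experiments were run, each in triplicate.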

IPEC-J2 [4] = test: Induction of porcine IPEC-J2 cells monolayer development assessed as increase in transepithelial electrical resistance at 50 uM after 6 days by voltammetric method; assay type: functional, cell-based; settings: Sus scrofa domesticus, time 6.0 day
Escherichia coli [5] = test: Growth inhibition of Escherichia coli 0147:K89:K88 at 20 to 500 uM measured every 5 mins for 24 hrs by turbidometric analysis; assay type: functional, organism-based; settings: dose 20-500 µM, time hrs <=24
In short: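 Compound stocks were made in DMSO and filtered. The turbidimetric assay used double-strength BHI, 20–500 μM, E. coli at final 10^4 CFU/mL, and sealed anaerobic plates at 37 °C. OD690 was read every 5 min over 24 h.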

Row | Compound | Activity (IPEC-J2 [1]) | Activity (IPEC-J2 [2]) | growth inhibition (GI) (Escherichia coli [3]) | Activity (IPEC-J2 [4]) | growth inhibition (GI) (Escherichia coli [5])
1 | O=C(O[C@@H]1COC(=O)c2cc(O)c(O)c(O)c2-c2c(cc(O)c(O)c2O)C(=O)O[C@H]1[C@@H]1OC(=O)c2cc(O)c(O)c(O)c2-c2c(O)c(O)c(O)c3c2C(=O)O[C@H]1[C@@H]3O)c1cc(O)c(O)c(O)c1Oc1cc2c(c(O)c1O)-c1c(cc(O)c(O)c1O)C(=O)OC[C@H]1OC(=O)c3cc(O)c(O)c(O)c3-c3c(O)c(O)c(O)c4c3C(=O)O[C@H]([C@H]3OC(=O)c5c-4c(O)c(O)c(O)c5[C@@H]3O)[C@@H]1OC2=O | Active | Active | – | – | –
2 | O=c1oc2cc(O)ccc2c2cc(O)c(O)cc12 | – | – | inactive | inactive | inactive
3 | O=c1oc2cc(O)ccc2c2ccc(O)cc12 | – | – | inactive | inactive | inactive
